Assay results reported in publication PMC9134407 (ACS Omega, 2022).

Legend:
[1] = Cell-Titer Blue cytotoxicity assay; format: cell-based; conditions: human, HEK293T cells
human FXR = molecular target: T1, human FXR (Homo sapiens, UniProt Q96RI1); test: cell-based luciferase reporter assay; conditions: for inhibition at 10 µM: HEK-293T
T1 sequence (Q96RI1 1-486): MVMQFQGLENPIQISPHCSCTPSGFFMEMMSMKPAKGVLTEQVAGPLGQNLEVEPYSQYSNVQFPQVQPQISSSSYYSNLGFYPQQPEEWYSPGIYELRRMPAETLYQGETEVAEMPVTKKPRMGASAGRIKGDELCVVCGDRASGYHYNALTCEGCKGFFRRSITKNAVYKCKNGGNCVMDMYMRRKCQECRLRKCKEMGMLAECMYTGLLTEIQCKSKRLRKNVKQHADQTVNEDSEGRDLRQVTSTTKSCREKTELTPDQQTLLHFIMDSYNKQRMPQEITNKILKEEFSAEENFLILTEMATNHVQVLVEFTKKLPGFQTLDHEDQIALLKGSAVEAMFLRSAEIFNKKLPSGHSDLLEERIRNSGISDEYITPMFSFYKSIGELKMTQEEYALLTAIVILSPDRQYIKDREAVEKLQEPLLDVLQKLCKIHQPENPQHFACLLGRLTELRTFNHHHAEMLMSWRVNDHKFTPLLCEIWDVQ
Summary of the method: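 HEK293T cells transiently cotransfected with a human FXR expression vector and an SHP promoter luciferase reporter (SHP-luc). Transactivation was driven by GW4064 at 10 μM, with or without test compound. FXR-dependent reporter activity was read as luciferase signal.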

FXR = conditions: read-out: IC50 FXR antagonist; cited from earlier work

In the case of `CC(=O)O[C@@H]1CC[C@]2(C)C(=O)[C@H](C3CC[C@H]([C@H](C)CCCC(C)C)[C@@]3(C)CC(=O)O)CC[C@H]2C1` (stereo partly shown) [Compound 3a], the viability at 10 µM [1] is reported as > 100% and the inhibition at 10 µM (human FXR) is reported as 54.7 ± 6.2%.
In the case of `CC(=O)O[C@H]1CC[C@]2(C)C(=O)[C@H](C3CC[C@H]([C@H](C)CCCC(C)C)[C@@]3(C)CC(=O)O)CC[C@H]2C1` (stereo partly shown) [Compound 3b], the viability at 10 µM [1] is reported as > 100% and the inhibition at 10 µM (human FXR) is reported as 24.9 ± 2%.
With `CC(C)CCC[C@@H](C)[C@H]1CCC([C@@H]2CC[C@H]3C[C@H](O)CC[C@]3(C)C2=O)[C@]1(C)CC(=O)O` (stereo partly shown) [Compound 4a] the viability at 10 µM [1] was > 100% and the inhibition at 10 µM (human FXR) was 53.1 ± 4.9%.
For `CC(C)CCC[C@@H](C)[C@H]1CCC([C@@H]2CC[C@H]3C[C@@H](O)CC[C@]3(C)C2=O)[C@]1(C)CC(=O)O` (stereo partly shown) [Compound 4b], the viability at 10 µM [1] was > 100% and the inhibition at 10 µM (human FXR) was 14.1 ± 4.1%.
With `CC(C)CCC[C@@H](C)[C@H]1CCC([C@@H]2CC[C@H]3C[C@H](O)CC[C@]3(C)C2=O)[C@]1(C)C/C=C/C(=O)O` (stereo partly shown) [Compound 7] the viability at 10 µM [1] was > 100% and the inhibition at 10 µM (human FXR) was 76.3 ± 1.9%.
For `CC(C)CCC[C@@H](C)[C@H]1CCC([C@@H]2CC[C@H]3C[C@H](O)CC[C@]3(C)C2=O)[C@]1(C)CCCC(=O)O` (stereo partly shown) [Compound 8], the viability [1] was 41.1%, the viability at 10 µM [1] was > 100% and the IC50 (human FXR) was 7.7 µM. The inhibition at 10 µM (human FXR) was 85.8 ± 2.4%.
In the case of `C[C@H](CCC(=O)NCC(=O)O)[C@H]1CC[C@H]2[C@@H]3[C@@H](O)C[C@@H]4C[C@H](O)CC[C@]4(C)[C@H]3CC[C@]12C` [GUDCA, glycoursodeoxycholic acid], the IC50 (FXR) is listed as 77.2 µM.
In the case of `C[C@H](CCC(=O)O)[C@H]1CC[C@H]2[C@@H]3[C@H](O)[C@H](O)[C@@H]4C[C@H](O)CC[C@]4(C)[C@H]3CC[C@]12C` [HCA, hyocholic acid, reference compound], the viability [1] is given as > 100%, the IC50 (human FXR) is given as 27.3 µM and the IC50 (FXR) is given as 70.1 µM.
For `C[C@H](CCC(=O)NCCS(=O)(=O)O)[C@H]1CC[C@H]2[C@@H]3[C@@H](O)C[C@@H]4C[C@H](O)CC[C@]4(C)[C@H]3CC[C@]12C` [TUDCA, tauroursodeoxycholic acid], the IC50 (FXR) is given as 75.1 µM.
